Experimental data published in ChEMBL document CHEMBL3232870, “Discovery of 3-(4-methanesulfonylphenoxy)-N-[1-(2-methoxy-ethoxymethyl)-1H-pyrazol-3-yl]-5-(3-methylpyridin-2-yl)-benzamide as a novel glucokinase activator (GKA) for the treatment of type 2 diabetes mellitus” (Bioorg Med Chem, 2014).

Experiments:
[1] = test system: Mus musculus; assay: Toxicity in fasting C57BL/J6 mouse assessed as glucose lowering effect at 50 mg/kg, po after 30 to 360 mins; format: organism-based; set-up: dose 50 mg/kg, route oral; conditions: in vivo
Outline: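 Eight-week-old male C57BL/6 mice were fasted 6 h with free access to water, then dosed orally with compound or 0.5% methylcellulose vehicle, with no glucose challenge. Blood glucose was followed up to 360 min, n = 6 per group.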

[2] = test system: Salmonella typhimurium; assay: Cytotoxicity in Salmonella typhimurium TA98 at 1.5 to 5000 ug/plate in absence of S9 fraction; format: organism-based; conditions: salmonella enterica subsp. enterica serovar typhimurium
Outline: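 Ames reverse mutation test by direct plate incorporation in S. typhimurium TA98 and TA100, with or without Aroclor 1254-induced rat liver S9 mix. Compound in DMSO at 1.5–5000 µg/plate, plated in top agar, incubated 37 °C for about 50 h, then revertant colonies counted. Plates were checked for precipitation and cytotoxicity. A positive was a reproducible, dose-related increase in revertants of more than 2-fold.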

[3] = Metabolic stability in human liver microsomes assessed as compound remaining after 1 hr relative to control; format: ADME; conditions: read-out: Stability
Outline: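 Liver microsomes from mouse, dog or human were incubated with compound for 1 h, and the percentage of compound remaining was determined.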

[4] = Clearance in ICR mouse at 3 mg/kg, iv and 10 mg/kg, po; format: ADME, organism-based; conditions: in vivo
Outline: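 Male ICR mice and 7-week-old SD rats received a 3 mg/kg intravenous bolus or a 10 mg/kg oral gavage dose. Plasma was deproteinized with acetonitrile (2 volumes) and compound measured by HPLC. Parameters came from noncompartmental analysis.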

[5] = Tmax in ICR mouse at 3 mg/kg, iv and 10 mg/kg, po; format: ADME, organism-based; conditions: in vivo
Outline: (§1)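 Male ICR mice and 7-week-old SD rats received a 3 mg/kg iv bolus or a 10 mg/kg oral gavage dose. Plasma was precipitated with 2 volumes of acetonitrile and analysed by HPLC. Parameters came from noncompartmental analysis.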

[6] = Oral bioavailability in Sprague-Dawley rat at 10 mg/kg; format: ADME, organism-based; conditions: in vivo; outline: as §1
[7] = Cmax in male Sprague-Dawley rat at 1000 mg/kg, po measured on day 1; format: ADME, organism-based; set-up: dose 1000 mg/kg, route oral; conditions: in vivo
Outline: (§2)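 Sprague–Dawley rats, 5 weeks old at arrival, both sexes. Given the compound by oral gavage once daily for 14 days at 0, 250, 500 or 1000 mg/kg/day, with 0.5% methylcellulose as vehicle. Toxicokinetic parameters were determined on Day 1 and Day 14.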

[8] = Cmax in male Sprague-Dawley rat at 1000 mg/kg, po measured on day 14; format: ADME, organism-based; set-up: dose 1000 mg/kg, route oral; conditions: in vivo; outline: as §2
[9] = Cmax in female Sprague-Dawley rat at 500 mg/kg, po measured on day 1; format: ADME, organism-based; set-up: dose 500 mg/kg, route oral; conditions: in vivo; outline: as §2
[10] = Tmax in male Sprague-Dawley rat at 250 mg/kg, po measured on day 1; format: ADME, organism-based; set-up: dose 250 mg/kg, route oral; conditions: in vivo
Outline: (§3)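 Sprague–Dawley rats of both sexes, 5 weeks old at arrival, received daily oral gavage at 0, 250, 500 or 1000 mg/kg/day for 14 days. Vehicle was 0.5% methylcellulose at 10 mL/kg. Toxicokinetics were taken on Day 1 and Day 14. Necropsy was by Day 15. Testis was fixed in modified Davidson's fixative, paraffin-sectioned and H&E-stained, with histopathology on control and high-dose groups only.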

[11] = Tmax in male Sprague-Dawley rat at 500 mg/kg, po measured on day 1; format: ADME, organism-based; set-up: dose 500 mg/kg, route oral; conditions: in vivo; outline: as §3
[12] = Tmax in male Sprague-Dawley rat at 1000 mg/kg, po measured on day 1; format: ADME, organism-based; set-up: dose 1000 mg/kg, route oral; conditions: in vivo; outline: as §3
[13] = AUC (0 to t) in male Sprague-Dawley rat at 500 mg/kg, po measured on day 1; format: ADME, organism-based; set-up: dose 500 mg/kg, route oral; conditions: plasma; outline: as §2
[14] = AUC (0 to t) in male Sprague-Dawley rat at 500 mg/kg, po measured on day 14; format: ADME, organism-based; set-up: dose 500 mg/kg, route oral; conditions: plasma; outline: as §2
[15] = AUC (0 to t) in male Sprague-Dawley rat at 1000 mg/kg, po measured on day 14; format: ADME, organism-based; set-up: dose 1000 mg/kg, route oral; conditions: plasma; outline: as §2
[16] = AUC (0 to t) in female Sprague-Dawley rat at 250 mg/kg, po measured on day 1; format: ADME, organism-based; set-up: dose 250 mg/kg, route oral; conditions: plasma; outline: as §2
[17] = AUC (0 to t) in female Sprague-Dawley rat at 250 mg/kg, po measured on day 14; format: ADME, organism-based; set-up: dose 250 mg/kg, route oral; conditions: plasma; outline: as §2
[18] = test system: Canis familiaris; assay: Toxicity in Beagle dog assessed as testicular effect administered repeated dose level of 300 mg/kg/day, po administered on days 3, 6 and 8 by hematoxylin and eosin staining-based microscopy; format: organism-based, Canis lupus familiaris; set-up: route oral; conditions: in vivo
Outline: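 Dogs received escalating oral doses of 100, 300 and 1000 mg/kg/day over 8 days (Days 3, 6 and 8 for each dose). Vehicle was 0.5% methylcellulose at 5 mL/kg. Two animals were necropsied at termination, and testes were fixed in modified Davidson's fixative, paraffin-embedded, H&E-stained and examined microscopically.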

[19] = molecular target: Cytochrome P450 2C19 (Homo sapiens, UniProt P33261); assay: Inhibition of CYP2C19 in human liver microsomes; format: ADME
Outline: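 Pooled human liver microsomes (0.25 mg/mL) with a CYP-selective substrate and test compound, preincubated at 37 °C. Stopped on ice with ice-cold acetonitrile, centrifuged, and the supernatant analysed by LC–MS/MS.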

[20] = molecular target: T1, Cytochrome P450 1A2 (Homo sapiens, UniProt P05177); assay: Inhibition of CYP1A2 in human liver microsomes; format: ADME
T1 sequence (P05177 whole entry): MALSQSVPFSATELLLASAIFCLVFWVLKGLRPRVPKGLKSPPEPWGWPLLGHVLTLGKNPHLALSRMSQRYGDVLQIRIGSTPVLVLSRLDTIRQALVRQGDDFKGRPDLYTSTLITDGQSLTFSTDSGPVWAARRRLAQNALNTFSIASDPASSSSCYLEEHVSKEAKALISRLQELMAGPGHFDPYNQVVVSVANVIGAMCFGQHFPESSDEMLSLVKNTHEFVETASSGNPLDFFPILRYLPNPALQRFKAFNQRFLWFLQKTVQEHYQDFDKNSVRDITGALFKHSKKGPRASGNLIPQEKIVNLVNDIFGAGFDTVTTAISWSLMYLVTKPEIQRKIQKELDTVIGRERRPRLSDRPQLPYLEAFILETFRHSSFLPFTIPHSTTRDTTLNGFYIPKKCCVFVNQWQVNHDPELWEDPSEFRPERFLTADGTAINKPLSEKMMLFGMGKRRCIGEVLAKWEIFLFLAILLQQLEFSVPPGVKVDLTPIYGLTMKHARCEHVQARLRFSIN
Outline: (§4)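 Pooled human liver microsomes at 0.25 mg/mL, each with a CYP-selective substrate and test compound up to 25 µM, preincubated at 37 °C. It is stopped on ice with ice-cold acetonitrile and centrifuged, and the supernatant is analysed by LC–MS/MS.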

[21] = molecular target: Cytochrome P450 3A (Homo sapiens, UniProt P08684+P20815+Q9HB55+P24462); assay: Inhibition of CYP3A in human liver microsomes; format: ADME; outline: as §4
[22] = molecular target: Cytochrome P450 2C9 (Homo sapiens, UniProt P11712); assay: Inhibition of CYP2C9 in human liver microsomes; format: ADME; outline: as §4
Chain of Cytochrome P450 2C9 (P11712 whole entry): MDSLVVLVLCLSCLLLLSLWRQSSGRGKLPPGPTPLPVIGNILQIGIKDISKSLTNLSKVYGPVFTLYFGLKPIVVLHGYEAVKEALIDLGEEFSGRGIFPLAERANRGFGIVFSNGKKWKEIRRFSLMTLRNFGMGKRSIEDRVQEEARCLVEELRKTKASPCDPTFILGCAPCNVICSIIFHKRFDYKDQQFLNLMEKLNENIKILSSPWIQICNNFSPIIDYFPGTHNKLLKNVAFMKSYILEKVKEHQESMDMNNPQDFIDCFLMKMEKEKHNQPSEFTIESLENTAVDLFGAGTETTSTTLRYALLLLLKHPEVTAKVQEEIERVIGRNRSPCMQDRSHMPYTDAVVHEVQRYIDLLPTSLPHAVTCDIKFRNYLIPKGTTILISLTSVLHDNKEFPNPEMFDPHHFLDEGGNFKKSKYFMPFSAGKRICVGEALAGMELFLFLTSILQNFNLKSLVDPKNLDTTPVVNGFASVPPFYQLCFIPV

Chain of Cytochrome P450 2C19 (P33261 whole entry): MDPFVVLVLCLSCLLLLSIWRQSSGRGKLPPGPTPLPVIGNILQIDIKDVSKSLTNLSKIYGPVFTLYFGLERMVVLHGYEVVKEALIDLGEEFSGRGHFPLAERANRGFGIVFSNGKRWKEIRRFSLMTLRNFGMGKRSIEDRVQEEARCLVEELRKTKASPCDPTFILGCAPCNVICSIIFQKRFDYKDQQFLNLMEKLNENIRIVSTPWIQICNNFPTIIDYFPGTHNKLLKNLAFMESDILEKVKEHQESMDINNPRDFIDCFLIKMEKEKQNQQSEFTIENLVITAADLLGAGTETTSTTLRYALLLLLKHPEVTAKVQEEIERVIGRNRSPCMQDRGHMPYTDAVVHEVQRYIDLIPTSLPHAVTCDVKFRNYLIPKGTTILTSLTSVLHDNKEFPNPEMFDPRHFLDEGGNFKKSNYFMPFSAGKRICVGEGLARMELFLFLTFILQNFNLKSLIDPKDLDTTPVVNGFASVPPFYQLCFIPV

remaining at 1 h [3]: > 60%
clearance [4]: 3.33 mL/min/kg
Tmax [5]: 0.25 h
bioavailability [6]: 22%
Cmax [7]: 4250 ng/mL
Cmax [8]: 3090 ng/mL
Cmax [9]: 4300 ng/mL
Tmax [10]: 2.7 h
Tmax [11]: 3.7 h
Tmax [12]: 4 h
AUC(0-t) [13]: 16900 ng·h/mL
AUC(0-t) [14]: 13600 ng·h/mL
AUC(0-t) [15]: 25000 ng·h/mL
AUC(0-t) [16]: 13700 ng·h/mL
AUC(0-t) [17]: 17600 ng·h/mL
inhibition (INH) [19]: Not Active
inhibition (INH) [20]: Not Active
inhibition (INH) [21]: Not Active
IC50 [22]: 5.2 µM
SMILES: COCCOCn1ccc(NC(=O)c2cc(Oc3ccc(S(C)(=O)=O)cc3)cc(-c3ncccc3C)c2)n1
Activity [1]: Toxic
Activity [2]: Non-toxic
Activity [18]: Non-toxic
